Bioassay records from PubChem.
Wee1 stabilizer: blocks degradation of human Wee1 kinase | HeLa Luc-Wee1K328M stability, luciferase luminescence; 100% = proteasome inhibitor MG132 effect | reporter increase, % at 5 µM | actives 1.2% (n = 220,000);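 active means activation above the mean of all tested compounds plus 3 SD, set per screening run, cut at about 8.8% in these data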;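 further: cells exposed to compound for 20 h before luminescence read; 0% = DMSO alone and 100% = MG132 at 30 µM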
Arbovirus inh: antivirals against arbovirus infection | inhibition, % at 10 µM | arbovirus infection cell-based antiviral screen | actives 0.37% (n = 200,000) | AID 1251; in the data active means inhibition above about 30%
RBBP9 inh: inhibitors of human serine hydrolase RBBP9. inhibition, % at 7.94 µM. actives 0.2% (n = 220,000). AID 1515. recombinant RBBP9, FP-Rh probe fluorescence polarization;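 active means inhibition above the campaign mean of all tested compounds plus 3 SD, cut at about 14% in these data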;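 further: plate controls were DMSO wells with RBBP9 for no effect and wells lacking RBBP9 protein for full effect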
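Material: RBBP9 protein. Amount: RBBP9 at 2.5 µM in dispensed solution, before mixing. Schedule: 30 min then 45 min, 25 °C. Medium: Tris buffer pH 8.0, NaCl, Pluronic. Measured by: fluorescence polarization. Measure: percent inhibition from mP, scaled between DMSO and no-protein wells. Replication: one well per compound.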
p97 ATPase inh: inhibitors of human p97 ATPase; P55072; recombinant p97 ATPase, Kinase-Glo ATP luminescence, 3 h; inhibition, % at 8 µM; actives 0.42% (n = 220,000); AID 1481; in the data active means inhibition above about 15%;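 further: 0% = DMSO vehicle and 100% = wells lacking enzyme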
Redox H2O2 prof: compounds producing H2O2 with reducing agent – biochemical, NIH compound library profiling, artefact control for MLSCN library redox annotation, primary screen. DTT-dependent redox cycling H2O2, phenol red/HRP absorbance; 100% = 100 µM peroxide control, 0% = buffer. activation, % at 10 µM. actives 0.03% (n = 200,000). AID 878;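 active means activation of at least 50% relative to the plate's high and low controls in the primary single-dose screen; inactive means activation below 50%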;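 further: compound incubated with DTT at 0.8 mM final as the reducing agent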
PKD1 inh: blocks activity of human protein kinase D1. Q15139. PKD1 kinase fluorescence polarization assay. inhibition, % (concentration not given with the values). actives 0.056% (n = 200,000); in the data active means inhibition above about 50%
Wee1 stab conf: human Wee1 degradation inhibition, confirmation | shares compounds with Wee1 stabilizer | HeLa Luc-Wee1K328M degradation, luminescence; vehicle 0%, proteasome-blocked wells 100% | activation, % at 5 µM | actives 4% (n = 1,100) | AID 1410; in the data active means activation above about 8.9%
Starred values were filed as active, the others as inactive; nt = not tested or not shown. The list is not random: actives were taken first. Their share in the collection is about 2.2%.

SMILES	Wee1 stabilizer	Arbovirus inh	RBBP9 inh	p97 ATPase inh	Redox H2O2 prof	PKD1 inh	Wee1 stab conf
CC(C)(C)c1ccc(C(=O)Nc2ccc(Oc3cccnc3)nc2)cc1	7	nt	-5	-4	nt	nt	nt
Cc1ccccc1OCCn1cc(C(=S)N2CCN(C)CC2)c2ccccc21	13*	-12	3	-5	-1	0	0
CCc1cc2c(N=Nc3c(O)[nH]c4ccccc34)ncnc2s1	0	7	0	4	2	-6	nt
CCCC(=O)Nc1ccc2c(c1)nc(CN1CCCCC1)n2C	16*	4	-4	3	3	-2	5
CCN(CC)CCSc1nc2ccccc2c(=S)n1-c1ccccc1	13*	-33	3	2	0	-1	0
Cc1nn(C)cc1CNC(=O)Nc1ccc(Cl)c(Cl)c1	2	8	-2	-5	0	0	nt
COc1ccc(/C=C2\SC(=O)N(CC(=O)NNC(=O)c3ccccc3O)C2=O)cc1	4	-23	-7	1	-1	-5	nt
CCOC(=O)c1ccc(NC(=O)C(CC)(CC)C(=O)OCC)cc1	16*	1	2	-1	0	-9	-2
COc1ccccc1-c1cc(-c2cc(Cl)ccc2O)n[nH]1	-2	2	-2	4	-1	-19	nt
Cc1[nH][nH]c(=O)c1C(c1ccc(-c2ccc(F)cc2)o1)c1c(C)[nH][nH]c1=O	-1	-11	-2	9	-1	-3	nt
O=C(COC(=O)c1ccccc1Oc1ccccc1)NC1CC1	-5	11	2	2	-1	0	nt
Cc1ccc(S(=O)(=O)C2(C(=O)Nc3ccc(Br)cc3)CC2)cc1	14*	13	-8	0	0	3	2
O=Cc1cc(N=Nc2ccccc2Cl)ccc1O	1	-17	4	8	2	-6	nt
O=C(Cc1cccs1)NCCSc1c(-c2ccc(Cl)cc2)[nH]c2ccccc12	13*	-21	-13	10	4	-6	2
O=c1[nH][nH]c(C(F)(F)F)c1/C=N/N1CCOCC1	-2	0	-4	2	-2	-6	nt
COc1cccc(C(=O)/C=C2\Sc3ccccc3N2C)c1	-1	-7	1	0	1	-6	nt
S=c1[nH]nc(-c2ccco2)n1/N=C/c1ccc(Cl)cc1	13*	19	-1	-2	0	2	0
O=C1CC(=C2c3ccccc3-c3ccccc32)C(=O)N1CCCCN1CCN(c2ccccc2)CC1	1	-14	1	0	0	-1	nt
COc1ccc(CCC(=O)Nc2sccc2C#N)cc1	12*	1	-11	5	0	-2	0
COc1cc(C2c3c(oc4ccccc4c3=O)C(=O)N2c2nccs2)ccc1O (stereo unspecified)	0	nt	1	4	nt	nt	nt
CCOC(=O)c1c(NC(=O)c2ccco2)n(C2CCCCC2)c2nc3ccccc3nc12	-1	10	-12	7	-5	4	nt
CC(C)NC(=O)c1ccccc1NC(=O)C(C)Oc1ccccc1 (stereo unspecified)	-1	1	-5	1	0	-3	nt
CC(Cc1cccnc1)NC(=O)CCc1nnc(-c2ccccc2)o1 (stereo unspecified)	19*	4	-1	4	-1	-2	4
O=[N+]([O-])c1ccc(S(=O)(=O)N2CCN=C2SCc2cccnc2)cc1	12*	2	-2	4	0	-5	-1
Cc1cc(N2CCOCC2)ccc1/C=C\[N+](=O)[O-]	-1	-36	-3	3	0	0	nt
Nc1[nH]c(N=NC(=O)c2ccccc2O)c2ccccc12	14*	-32	0	5	0	0	2
O=c1n(Cc2ccccc2Cl)nc2n1-c1ccccc1SC2	0	nt	1	5	nt	nt	nt
COc1ccccc1NC1=C(NC(C)=O)C(=O)c2ccccc2C1=O	-2	-9	-8	-5	-1	-2	nt
CCc1ccc(C(=O)NNc2ccc(F)cc2F)cc1	-1	nt	-9	3	nt	nt	nt
